The text below walks through data of ChEMBL document CHEMBL1148578, “Synthesis and biological evaluation of 6-(alkyn-1-yl)furo[2,3-d]pyrimidin-2(3H)-one base and nucleoside derivatives” (J Med Chem, 2006).

Where only a bound is given, the exact number is not on record here.

The subject of test [1] is Human betaherpesvirus 5. Description: Antiviral activity against human cytomegalovirus Davis strain. In kind it is functional, organism-based. The conditions noted are these: Human betaherpesvirus 5, Davis. The essentials: (§1)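 Virus was removed and medium with graded compound concentrations was added, in duplicate. After 7 days at 37 °C, cells were ethanol-fixed and Giemsa-stained, and cytopathogenicity was scored microscopically.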

Test [2] deals with HEL. Kind of test: Cytotoxic activity against cultured human embryonic lung (HEL) cells. Format: functional. Summed up:
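HEL cells were seeded at 5 × 10³/well and grown for 24 h, then exposed to graded compound concentrations for 3 days at 37 °C. MCC was the lowest concentration giving microscopically visible alteration of cell morphology.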

Test [3] deals with Human alphaherpesvirus 3. Kind of test: Antiviral activity against Varicella-Zoster virus YS strain. The conditions noted are these: Human alphaherpesvirus 3, YS. In kind it is functional, organism-based.
The subject of test [4] is Human alphaherpesvirus 3. Description: Antiviral activity against Varicella-Zoster virus YS/R strain. The conditions noted are these: Human alphaherpesvirus 3, YS/R. Format: functional, organism-based. The essentials: (§2)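 HEL cell monolayers were infected with VZV (TK⁻ strains YS/R and 07/1) for 2 h. Residual virus was then removed and medium with graded compound concentrations was added, in duplicate. After 5 days at 37 °C, cells were ethanol-fixed and Giemsa-stained, and plaques were counted microscopically.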

In test [5] the test system is Human betaherpesvirus 5. Kind of test: Antiviral activity against human cytomegalovirus AD169 strain. In kind it is functional, organism-based. The conditions noted are these: Human betaherpesvirus 5, AD169. The essentials: as §1
Test [6] relates to Human alphaherpesvirus 3. Description: Antiviral activity against Varicella-Zoster virus 07/1 strain. Format: functional, organism-based. The conditions noted are these: Human alphaherpesvirus 3, 07/1. Summed up: as §2

A word on the EC50: it is the concentration at which the effect is half-maximal. The CC50 is the concentration giving 50% cytotoxicity. The low end stands for greater toxicity to the cells, the high end for lower toxicity to the cells. Regarding `CCCCC#Cc1cc2cn([C@H]3C[C@H](O)[C@@H](CO)O3)c(=O)nc2o1`, the EC50 is over 150 µM in test [1]; 87 µM in test [3]; 90 µM in test [4]; over 150 µM in test [5]; at least 135 µM in test [6]. Besides, in test [2], the CC50 was over 150 µM. In test [2], this compound displayed an MCC of over 150 µM.

For the compound `CCCCCCCCCCC#Cc1cc2cn([C@@H]3O[C@H](CO)[C@@H](O)[C@H]3O)c(=O)nc2o1`, the EC50 in test [1] is over 4.6 µM; in test [3], over 4.6 µM; in test [4] it was 3.5 µM; in test [5], over 4.6 µM; in test [6], 4.6 µM. The CC50 in test [2] came to 44 µM. The same compound displayed an MCC in test [2] of 12 µM.

Regarding `CCCCCCC#Cc1cc2cn([C@@H]3O[C@H](CO)[C@@H](O)[C@H]3O)c(=O)nc2o1`, the EC50 was over 53 µM in test [1]; at least 39 µM in test [3]; 19 µM in test [4]; over 133 µM in test [5]; 39 µM in test [6]. Besides, in test [2], the CC50 was over 133 µM. The compound also gave an MCC in test [2] of at least 133 µM.

On to `CCCCCCCCC#Cc1cc2cn([C@@H]3O[C@H](CO)[C@@H](O)[C@H]3O)c(=O)nc2o1`, for which the EC50 in test [1] is at least 9.3 µM; in test [3], over 12 µM; in test [4] it was 6.2 µM; in test [5], 7.3 µM; in test [6], at least 12 µM. Moreover, the midpoint of cytotoxicity in test [2], the CC50, lay at 62 µM. The compound further displayed an MCC in test [2] of 49 µM.

In the case of `CCCCCCCCCCC#Cc1cc2cn([C@@H]3O[C@H](CO)[C@@H](O)[C@@H]3O)c(=O)nc2o1`, the EC50 was over 12 µM in test [1]; at least 16 µM in test [3]; 5.7 µM in test [4]; over 12 µM in test [5]; over 12 µM in test [6]. In test [2], this compound yielded a CC50 of 116 µM. Further, in test [2], the MCC came out at 46 µM.

`CCCCC#Cc1cc2cn([C@@H]3O[C@H](CO)[C@@H](O)[C@H]3O)c(=O)nc2o1`: the EC50 in test [1] is over 144 µM; in test [3], at least 113 µM; in test [4], 52 µM; in test [5] it was over 144 µM; in test [6], 144 µM. This compound also displayed a CC50 in test [2] of over 144 µM. Besides, the MCC in test [2] was over 144 µM.

Consider `Nc1nc2c(ncn2COC(CO)CO)c(=O)[nH]1` [GANCICLOVIR], for which the midpoint of the response in test [1], the EC50, lay at 8.7 µM. In test [2], this compound yielded a CC50 of over 197 µM and an MCC of over 197 µM.

For `Nc1nc2c(ncn2COCCO)c(=O)[nH]1` [ACYCLOVIR], in test [2], the CC50 is over 889 µM and the MCC is over 222 µM.

In the case of `CCCCC#Cc1cc2cn([C@@H]3O[C@H](CO)[C@@H](O)[C@@H]3O)c(=O)nc2o1`, the EC50 is over 144 µM in test [1]; over 144 µM in test [3]; 63 µM in test [4]; over 144 µM in test [5]; over 144 µM in test [6]. Besides, the CC50 in test [2] is over 144 µM. The compound further returned an MCC in test [2] of over 144 µM.

For `CCCCCCCCCCC#Cc1cc2cn(C)c(=O)nc2o1`, the EC50 in test [1], in test [3], in test [4], in test [5] and in test [6] was over 150 µM each time. Besides, the CC50 in test [2] was over 150 µM. In addition, in test [2], the MCC was over 150 µM.

On to `CCCCCCCCCCC#Cc1cc2cn([C@H]3C[C@H](O)[C@@H](CO)O3)c(=O)nc2o1`, for which the EC50 in test [1] was over 4.8 µM; in test [3] it was at least 5.7 µM; in test [4] it was 2.5 µM; in test [5], over 4.8 µM; in test [6], at least 6 µM. In test [2], this compound returned a CC50 of 36 µM. Besides, the MCC in test [2] was determined as 30 µM.

Turning to `CCCCCCC#Cc1cc2cn(C)c(=O)nc2o1`, the EC50 in test [1] was 37 µM; in test [3], at least 89 µM; in test [4] it was 23 µM; in test [5], 31 µM; in test [6], over 77 µM. The compound further displayed a CC50 in test [2] of over 194 µM. The MCC in test [2] was 194 µM.

With `CCCCCCC#Cc1cc2cn([C@H]3C[C@H](O)[C@@H](CO)O3)c(=O)nc2o1`, the EC50 was 19 µM in test [1]; 1.5 µM in test [3]; 22 µM in test [4]; 21 µM in test [5]; 25 µM in test [6]. In test [2], this compound displayed a CC50 of 138 µM. This compound also showed an MCC in test [2] of at least 97 µM.

Regarding `CCCCCCCCC#Cc1cc2cn([C@H]3C[C@H](O)[C@@H](CO)O3)c(=O)nc2o1`, the 50% effective concentration (EC50) in test [1] is 7.6 µM; in test [3], 2.7 µM; in test [4], 6.5 µM; in test [5] it was 7.4 µM; in test [6], over 13 µM. The compound also displayed a CC50 in test [2] of 77 µM. The compound further had an MCC in test [2] of 52 µM.

For `CCCCCCC#Cc1cc2cn([C@@H]3O[C@H](CO)[C@@H](O)[C@@H]3O)c(=O)nc2o1`, the EC50 in test [1] was over 53 µM; in test [3], at least 43 µM; in test [4], 21 µM; in test [5] it was over 53 µM; in test [6], 34 µM. This compound also displayed a CC50 in test [2] of over 53 µM. Further, the MCC in test [2] is 133 µM.

In the case of `CCCCC#Cc1cc2cn(C)c(=O)nc2o1`, the concentration giving a half-maximal response (EC50) is 139 µM in test [1]; 217 µM in test [3]; over 87 µM in test [4]; over 217 µM in test [5]; over 87 µM in test [6]. The compound also showed a CC50 in test [2] of over 217 µM. In test [2], this compound yielded an MCC of at least 217 µM.

`CCCCCCCCC#Cc1cc2cn(C)c(=O)nc2o1`: the EC50 in test [1] was over 175 µM; in test [3], over 175 µM; in test [4], over 175 µM; in test [5], over 175 µM; in test [6], over 70 µM. In addition, in test [2], the CC50 is over 175 µM. Also, the MCC in test [2] was over 175 µM.

Consider `CCCCCCCCC#Cc1cc2cn([C@@H]3O[C@H](CO)[C@@H](O)[C@@H]3O)c(=O)nc2o1`, for which the EC50 in test [1] is 12 µM; in test [3], at least 11 µM; in test [4] it was 3.7 µM; in test [5] it was over 12 µM; in test [6], 11 µM. Further, the CC50 in test [2] was over 124 µM. In test [2], this compound yielded an MCC of 49 µM.

Regarding `O=c1[nH]c(=O)n([C@H]2C[C@H](O)[C@@H](CO)O2)cc1/C=C/Br` [BRIVUDINE], the CC50 in test [2] was over 150 µM. In test [2], this compound came in with an MCC of over 150 µM. The figures for the EC50 in test [3], in test [4] and in test [6] were 0.01 µM, at least 126 µM and at least 99 µM, respectively.
